Among all 190,000 compounds or so, about 1,800 (0.95%) were called active. Many of the other results were omitted from the sample, so actives are more common in it than they were. A number with no mark means an inactive call.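 Rule for the calls: active = activation above the screen-wide mean of compound activation plus 3 SD (cut at about 130% in these data); inactive = the rest.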

We go through ten compounds from PubChem BioAssay AID871 (The Scripps Research Institute Molecular Screening Center, 2007).

The assay can be described thus: enhancers of STAT3 transcriptional signaling – U3A cells, luciferase, luminescence, MLSCN library, primary screen (AID 871).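 Note: 0% = background luminescence of wells with medium and substrate only.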 As to conditions: IL-6 STAT3-luciferase reporter, at 5.6 µM, stronger effect = higher value. The procedure, abridged: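 Assay system – human STAT1-deficient U3A cells with stable STAT3-luciferase reporter · Also added – IL-6 (33 ng/mL) · Schedule – compound 1 h, then IL-6 6 h at 37 °C · Technique – reporter luminescence signal · Evaluation – % activation versus median of IL-6-stimulated wells · Benchmarks – IL-6-only wells as 100% reference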
In the case of `CCC/C(=N\O)c1c[nH]c2ccccc12`, the activation (% of control) is 153% (active). With `CCOP(=S)(OCC)SCOC(=O)NCC(=O)OC`, the activation (% of control) was 106%. For the compound `CCOc1ccc(CN(CCCl)CCCl)cc1C(=O)OC`, the activation (% of control) is 96.4%. On to `CC(=O)c1c(C)n(C(C)C)c2ccc(O)cc12`, for which the activation (% of control) was 102%. On to `C/C(CCc1c[nH]c2ccccc12)=N\O`, for which the activation (% of control) was 98%. The figure for `N#CC1=C(N)Oc2c(c(=O)oc3ccccc23)C1c1ccccc1OC(=O)c1cccs1` (stereo not given) is 106%; for `COc1cc(-n2c(=S)[nH]c3ccc(C)cc3c2=O)c(Cl)cc1Cl` it is 156% (active). Take `CC1=CC(=Cc2sc3ccccc3[n+]2C)C=C(C)O1`: the activation (% of control) is 30.2%. To `O=C(Nc1cccc2ccccc12)N1CCC2(CC1)OCCO2` belongs 105%; to `CCOCCc1c(O)[nH]c(=S)[nH]c1=O`, 99.3%.
